# Data: ChEMBL document CHEMBL1129944, “[[(Arylpiperazinyl)alkyl]thio]thieno[2,3-d]pyrimidinone derivatives as high-affinity, selective 5-HT1A receptor ligands” (J Med Chem, 1997)
# pIC50: −log10 of the molar value.
# Experiments:
# [1] = target: T1, 5-hydroxytryptamine receptor 1A (Rattus norvegicus, UniProt P19327); assay: In vitro inhibitory concentration against radioligand [3H]8-OH-DPAT binding to 5-hydroxytryptamine 1A receptor in rat hippocampal membrane.; format: cell membranes, Hippocampus
# T1 sequence (P19327 whole entry): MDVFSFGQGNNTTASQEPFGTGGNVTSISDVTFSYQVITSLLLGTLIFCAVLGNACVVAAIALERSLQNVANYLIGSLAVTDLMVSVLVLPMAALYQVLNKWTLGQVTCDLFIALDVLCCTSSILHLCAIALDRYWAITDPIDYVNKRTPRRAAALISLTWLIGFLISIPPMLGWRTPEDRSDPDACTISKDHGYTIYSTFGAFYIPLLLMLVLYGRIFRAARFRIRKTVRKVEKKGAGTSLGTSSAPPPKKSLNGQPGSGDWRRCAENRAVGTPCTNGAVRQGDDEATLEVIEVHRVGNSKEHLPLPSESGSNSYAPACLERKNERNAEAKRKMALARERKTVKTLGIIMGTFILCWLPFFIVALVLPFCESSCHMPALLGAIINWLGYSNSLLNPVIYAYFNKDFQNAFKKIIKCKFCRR
# How it was run: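 Rat hippocampal membranes (male SD rats, ~150 g) were washed in 50 mM Tris-HCl pH 7.4, including 10 min at 37 °C. Incubation buffer contained 4 mM CaCl2 and 10 μM pargyline. Filtered onto GF/B and counted; 50% inhibitory concentration from fitted curves.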
# [2] = target: T2, Adrenergic receptor alpha-1 (Rattus norvegicus, UniProt P15823+P23944+P43140); assay: In vitro inhibitory concentration against radioligand [3H]prazosin binding to alpha-1 adrenergic receptor in rat cortical membrane.; format: cell membranes
# T2 sequence (P15823 whole entry): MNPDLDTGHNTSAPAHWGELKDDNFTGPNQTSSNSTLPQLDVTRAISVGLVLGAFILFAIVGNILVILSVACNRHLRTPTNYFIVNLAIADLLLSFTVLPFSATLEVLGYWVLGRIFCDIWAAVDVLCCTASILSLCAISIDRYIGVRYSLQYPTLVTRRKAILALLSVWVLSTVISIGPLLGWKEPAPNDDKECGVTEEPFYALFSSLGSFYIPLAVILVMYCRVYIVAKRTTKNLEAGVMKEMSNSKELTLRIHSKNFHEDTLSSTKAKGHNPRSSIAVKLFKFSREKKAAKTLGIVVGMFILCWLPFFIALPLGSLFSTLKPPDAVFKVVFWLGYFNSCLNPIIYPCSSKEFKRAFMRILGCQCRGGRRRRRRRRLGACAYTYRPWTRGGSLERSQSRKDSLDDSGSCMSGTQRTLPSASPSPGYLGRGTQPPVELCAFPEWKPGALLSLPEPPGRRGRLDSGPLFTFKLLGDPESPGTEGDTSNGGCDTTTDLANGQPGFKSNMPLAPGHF
# T2 sequence (P23944 whole entry): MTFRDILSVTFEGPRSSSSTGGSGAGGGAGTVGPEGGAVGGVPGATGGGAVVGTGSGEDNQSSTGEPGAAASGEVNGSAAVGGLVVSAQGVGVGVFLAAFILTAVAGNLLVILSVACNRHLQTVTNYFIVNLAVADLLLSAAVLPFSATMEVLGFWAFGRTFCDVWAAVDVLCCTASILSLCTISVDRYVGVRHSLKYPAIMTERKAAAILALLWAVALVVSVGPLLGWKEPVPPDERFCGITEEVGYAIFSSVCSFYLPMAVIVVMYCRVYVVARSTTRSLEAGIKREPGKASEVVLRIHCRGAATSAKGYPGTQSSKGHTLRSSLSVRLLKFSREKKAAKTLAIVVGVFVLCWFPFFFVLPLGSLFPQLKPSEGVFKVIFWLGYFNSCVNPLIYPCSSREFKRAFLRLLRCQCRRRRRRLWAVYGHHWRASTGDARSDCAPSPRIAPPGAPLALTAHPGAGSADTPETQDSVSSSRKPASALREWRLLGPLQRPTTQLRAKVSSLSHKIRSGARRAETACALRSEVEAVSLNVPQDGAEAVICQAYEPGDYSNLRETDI
# T2 sequence (P43140 whole entry): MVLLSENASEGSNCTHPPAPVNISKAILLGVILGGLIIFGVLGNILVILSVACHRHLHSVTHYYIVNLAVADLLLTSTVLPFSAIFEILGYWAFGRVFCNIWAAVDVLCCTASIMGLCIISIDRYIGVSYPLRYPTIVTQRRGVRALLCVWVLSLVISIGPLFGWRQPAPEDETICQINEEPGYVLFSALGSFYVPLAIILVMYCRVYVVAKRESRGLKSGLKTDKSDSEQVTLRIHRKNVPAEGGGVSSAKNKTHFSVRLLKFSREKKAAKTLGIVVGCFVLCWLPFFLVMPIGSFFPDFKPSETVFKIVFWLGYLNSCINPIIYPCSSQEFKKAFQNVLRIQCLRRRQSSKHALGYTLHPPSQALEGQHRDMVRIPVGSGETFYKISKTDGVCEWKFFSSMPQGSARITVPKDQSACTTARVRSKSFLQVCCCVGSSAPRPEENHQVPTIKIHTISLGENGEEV
# How it was run: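 Male CRL:CD(SD)BR-COBS rats (~150 g) were decapitated. Cortex was homogenized in 50 mM Tris-HCl pH 7.4, spun at 50000g, given 10 min at 37 °C and washed. Incubation buffer had 0.1% ascorbic acid and 10 μM pargyline. GF/B filtration and scintillation counting; IC50 from dose-inhibition curves.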
# [3] = target: Serotonin 1a (5-HT1a) receptor/Adrenergic receptor alpha-1 (Rattus norvegicus) (UniProt P15823+P23944+P43140+P19327); assay: Selectivity for alpha-1-adrenergic receptor to that of 5-HT1A receptor.; format: protein assay
# How it was run: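 Ratio of IC50 at α1-adrenoceptors ([3H]prazosin, rat cortex) to IC50 at 5-HT1A receptors ([3H]-8-OH-DPAT, rat hippocampus). Each IC50 came from radioligand displacement curves.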
# [4] = target: Adrenergic receptor alpha-1 (Rattus norvegicus) (UniProt P15823+P23944+P43140); assay: Compound at 10E-5 M was tested in vitro for the inhibition of radioligand [3H]-prazosin binding to Alpha-1 adrenergic receptor in rat cortical membrane; format: cell membranes
# [5] = target: T3, 5-hydroxytryptamine receptor 1A (Rattus norvegicus) (UniProt P19327); assay: Compound at 10E-5 M was tested in vitro for the inhibition of radioligand [3H]8-OH-DPAT binding to 5-hydroxytryptamine 1A receptor in rat hippocampal membrane; format: cell membranes; details: Hippocampus
# T3 sequence (whole entry): T1 sequence (P19327 whole entry)
Compound,pIC50 [1],IC50 [2] [nM],Selectivity [3],inhibition [4] [%],inhibition [5] [%],pIC50 [2]
Cc1sc2nc(SCCCN3CCN(c4ccccc4)CC3)n(N)c(=O)c2c1C,8.48,43,13,–,–,–
COc1ccccc1N1CCN(CCCSc2nc(O)c3c4c(sc3n2)CCCC4)CC1,–,38,0.6,–,–,–
COc1ccccc1N1CCN(CCCOc2nc(SC)nc3sc4c(c23)CCCC4)CC1,5.85,75,0.05,–,–,–
Oc1nc(SCCCN2CCN(c3ncccn3)CC2)nc2sc3c(c12)CCCC3,6.30,1814,3.5,–,–,–
COc1ccccc1N1CCN(CCCSc2nc3ccccc3c(=O)n2N)CC1,9.30,4,8,–,–,–
Cc1sc2nc(SCCCN3CCN(c4ncccn4)CC3)[nH]c(=O)c2c1C,6.65,–,–,–,–,–
COc1ccccc1N1CCN(CCSc2nc(O)c3c4c(sc3n2)CCCC4)CC1,–,20,0.2,–,–,–
COc1ccccc1N1CCN(CCCSc2nc3sc4c(c3c(=O)n2N)CCCC4)CC1,8.89,39,30,–,–,–
COc1ccccc1N1CCN(CCCSc2nc3sccc3c(=O)n2N)CC1,8.92,2.9,2,–,–,–
NCCc1c[nH]c2ccc(O)cc12,–,–,–,< 50,–,–
COc1ccc(N2CCN(CCCSc3nc(O)c4c(C)c(C)sc4n3)CC2)cc1,–,–,–,< 50,< 50,–
Cc1sc2[nH]c(=S)n(N)c(=O)c2c1C,–,–,–,–,< 50,< 5.00
COc1ccccc1N1CCN(CCSc2nc3sc4c(c3c(=O)[nH]2)CCCC4)CC1,7.01,–,–,–,–,–
Cc1sc2nc(SCCCN3CCN(c4ccc(Cl)cc4)CC3)nc(O)c2c1C,–,–,–,< 50,< 50,–
Cc1sc2nc(SCCCN3CCN(c4ccccc4Cl)CC3)nc(O)c2c1C,–,161,0.35,–,–,–
Cc1sc2nc(SCCCN3CCN(c4ccccc4Cl)CC3)[nH]c(=O)c2c1C,6.34,–,–,–,–,–
COc1ccccc1N1CCN(CCCSc2nc3sc4c(c3c(=O)n2C)CCCC4)CC1,8.15,64,9,–,–,–
Oc1nc(SCCCN2CCN(c3cccc4ccccc34)CC2)nc2sc3c(c12)CCCC3,–,445,1,–,–,–
O=c1[nH]c(SCCCN2CCN(c3cccc4ccccc34)CC2)nc2sc(-c3ccccc3)cc12,5.70,–,–,–,–,–

Compound,pIC50 [1],IC50 [2] [nM],Selectivity [3],inhibition [4] [%],inhibition [5] [%],pIC50 [2]
COc1ccccc1N1CCN(CCCn2c(SC)nc3sc4c(c3c2=O)CCCC4)CC1,6.29,95,0.2,–,–,–
Cc1sc2nc(SCCCN3CCN(c4cccc(Cl)c4)CC3)nc(O)c2c1C,6.01,299,0.3,–,–,–
COc1ccccc1N1CCN(CCCSc2nc3sc4c(c3c(=O)[nH]2)CCCC4)CC1,7.23,–,–,–,–,–
Cc1sc2nc(SCCCN3CCN(c4cccc5ccccc45)CC3)nc(O)c2c1C,–,886,2.5,–,–,–
Oc1nc(SCCCN2CCN(c3cccc4ccccc34)CC2)nc2sc(-c3ccccc3)cc12,–,2454,1,–,–,–
COc1ccccc1N1CCN(CCCSc2nc3sc(C)c(C)c3c(=O)n2Nc2ccccc2)CC1,6.30,32,0.06,–,–,–
COc1ccccc1N1CCN(CCCSc2nc(O)c3c(C)c(C)sc3n2)CC1,7.62,40,2,–,–,–
COc1ccccc1N1CCN(CCCSc2nc3sc(C)c(C)c3c(=O)n2C)CC1,8.52,27,9,–,–,–
O=c1[nH]c(SCCCN2CCN(c3cccc4ccccc34)CC2)nc2sc3c(c12)CCCC3,6.43,–,–,–,–,–
COc1ccccc1N1CCN(CCc2nn3c(=O)c4c(C)c(C)sc4nc3s2)CC1,7.38,125,3,–,–,–
Cc1sc2nc(SCCCN3CCN(c4cccc5ccccc45)CC3)[nH]c(=O)c2c1C,6.45,–,–,–,–,–
COc1ccccc1N1CCN(CCCSc2nc(O)c3c(n2)sc2ccccc23)CC1,7.34,91,2,–,–,–
O=c1[nH]c(SCCCN2CCN(c3ccccc3Cl)CC2)nc2sc3c(c12)CCCC3,6.03,–,–,–,–,–
Cc1sc2nc(SCCCN3CCN(c4ncccn4)CC3)n(C)c(=O)c2c1C,7.19,2030,31,–,–,–
Cc1sc2nc(SCCCN3CCN(c4ncccn4)CC3)nc(O)c2c1C,–,1098,5,–,–,–
Cc1ccc(N(CC2=NCCN2)c2cccc(O)c2)cc1,–,–,–,–,< 50,–
Oc1nc(SCCCN2CCN(c3ccccc3Cl)CC2)nc2sc3c(c12)CCCC3,–,168,0.2,–,–,–
COc1ccccc1N1CCN(CCCSc2nc(O)c3cc(-c4ccccc4)sc3n2)CC1,6.41,224,0.6,–,–,–
